A short description of test [1]: Displacement of FITC-phalloidin from rabbit muscle actin polymer after 1 hr by fluorescence analysis. In kind it is tissue-based, Oryctolagus cuniculus, Muscle tissue. In outline: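 Rabbit muscle actin and FITC-phalloidin were incubated 1 h at 22 °C in monomer buffer with 2 µL PIB per 100 µL. Drugs in DMSO were added for another 1 h at 22 °C, then the mixture was centrifuged and supernatant fluorescence read. EC50 is the concentration giving 50% of the maximal phalloidin-induced increase.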

The subject of test [2] is PtK2. Description: Effect on actin cytoskeleton in rat kangaroo PtK2 cells assessed as increase in binucleated cells at 1 to 10 uM after 24 hrs by immunofluorescence analysis. In kind it is functional, cell-based. The following applies: Potorous tridactylus. The gist of the method:
(§1)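 PtK2 cells were treated 24 h at 37 °C, then stained with FITC-anti-β-actin antibody (clone Ac-15) and DAPI. Cells were viewed under a 40× oil objective. FITC-phalloidin staining was also used.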

For test [3], the system named is PtK2. Description: Effect on actin cytoskeleton in rat kangaroo PtK2 cells assessed as reorganization and hypernucleation of actin assembly at 0.03 uM after 24 hrs by immunofluorescence analysis. In kind it is functional, cell-based. The following applies: Potorous tridactylus. In outline: as §1
The species entered for test [4] is Oryctolagus cuniculus. Description: Stimulation of rabbit muscle actin polymerization assessed as light scattering at 10 to 50 uM by fluorimetry. The following applies: Muscle tissue. In outline: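 90° light scattering at 400 nm, 22 °C. Background read for 3 min, then drug in DMSO added, mixed, and followed about 15 min. PIB (2.5 M KCl, 100 mM MgCl2, 50 mM ATP) used as reference inducer.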

Test [5] in a line: Antiproliferative activity against rat kangaroo PtK2 cells after 48 hrs. In kind it is cell-based. The note with it: Potorous tridactylus, PtK2, 48 h. The gist of the method:
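PtK2 kidney cells (Potorous tridactylis) are an attached line. They were exposed to drug for 48 h, and cell protein was the read-out of growth. IC50 was taken from the concentration response.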

Test [6] concerns CA46. Description: Antiproliferative activity against human CA46 cells after 24 hrs. The following applies: CA46, 24 h. In kind it is functional, cell-based. In outline:
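CA46 Burkitt lymphoma cells are a suspension line. They were grown 24 h at 37 °C with drug, and cell number was the read-out. IC50 is the concentration giving 50% growth inhibition.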

The subject of test [7] is PtK2. Description: Effect on actin cytoskeleton in rat kangaroo PtK2 cells assessed as increase in binucleated cells at 0.3 to 3 uM after 24 hrs by immunofluorescence analysis. The note with it: Potorous tridactylus. In kind it is functional, cell-based. The gist of the method:
as §1

The subject of test [8] is PtK2. Description: Effect on actin cytoskeleton in rat kangaroo PtK2 cells assessed as retracted cytoplasm and spiky appearance at 3 uM after 24 hrs by immunofluorescence analysis. In kind it is functional, cell-based. The note with it: Potorous tridactylus. In outline:
as §1

The species named for test [9] is Oryctolagus cuniculus. Description: Displacement of FITC-phalloidin from rabbit muscle actin polymer pretreated prior to FITC-phalloidin addition by fluorescence analysis. The following applies: Muscle tissue.
Test [10] has as its system PtK2. Description: Effect on actin cytoskeleton in rat kangaroo PtK2 cells assessed as thickening in microfilament at 1.0 uM after 24 hrs by immunofluorescence analysis relative to untreated control. In kind it is functional, cell-based. The note with it: Potorous tridactylus. In outline: as §1
Test [11] is described as follows: Stimulation of rabbit muscle actin polymerization by centrifugation assay. It is filed as tissue-based, Oryctolagus cuniculus, Muscle tissue. In outline: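 Purified rabbit muscle actin with drug under nonpolymerizing conditions (no exogenous K+). Polymer was separated by centrifugation and supernatant protein measured. EC50 is the concentration reducing supernatant protein by 50% compared with a drug-free control. Three independent experiments were averaged. Total incubation plus processing time was 2.5 h.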

The test system of test [12] is Candida albicans. Description: Antimicrobial activity against Candida albicans ATCC 14053 at 10 ug/disk by standard paper sensitivity disk-agar plate method. It is filed as functional. The following applies: read-out: IZ. In outline:
(§2)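 Agar disk diffusion with paper disks 6 mm in diameter, dose per disk as in line.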

The test system of test [13] is Salmonella enterica subsp. enterica. Description: Antimicrobial activity against Salmonella choleraesuis subsp. choleraesuis ATCC 14028 by standard paper sensitivity disk-agar plate method. In kind it is functional, organism-based. The gist of the method: (§3)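 Paper disks of 6 mm diameter placed on seeded agar plates; activity assessed by standard disk-agar sensitivity method.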

A further test relates to Staphylococcus aureus. Description: Antimicrobial activity against Staphylococcus aureus ATCC 12600 by standard paper sensitivity disk-agar plate method. It is filed as functional, organism-based. The gist of the method: as §3
Test [14] relates to PtK2. Description: Effect on actin cytoskeleton in rat kangaroo PtK2 cells assessed as hairy appearance at 3 uM after 24 hrs by immunofluorescence analysis. The note with it: Potorous tridactylus. In kind it is functional, cell-based. The gist of the method:
as §1

The subject of the next test is Pseudomonas aeruginosa. Description: Antimicrobial activity against Pseudomonas aeruginosa ATCC 10145 by standard paper sensitivity disk-agar plate method. In kind it is functional, organism-based. The gist of the method: as §3
Test [15] is filed under the species Oryctolagus cuniculus. Description: Stimulation of rabbit muscle actin polymerization by electron microscopy. The note with it: Muscle tissue. The gist of the method:
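Samples of purified rabbit muscle actin with drug were examined by electron microscopy for filaments, in parallel with K+-induced controls. Low-speed centrifugation (20000g, 30 min, 22 °C) was used to test for bundled polymer.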

The test system of test [16] is CA46. Description: Cell cycle arrest in human CA46 cells assessed as accumulation at G2/M phase at 0.2 uM after 24 hrs using propidium iodide labeling by flow cytometry. In kind it is functional. A general note: Flow cytometry measures light scatter and fluorescence of single cells or particles in a stream.
The subject of a further test is Bacillus subtilis. Description: Antimicrobial activity against Bacillus subtilis ATCC 6051 by standard paper sensitivity disk-agar plate method. In kind it is functional, organism-based. In outline:
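Paper disk on agar, disk diameter 6 mm.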

The test system of test [17] is PtK2. Description: Effect on actin cytoskeleton in rat kangaroo PtK2 cells assessed as thickening in microfilament at 0.3 uM after 24 hrs by immunofluorescence analysis relative to untreated control. In kind it is functional, cell-based. The note with it: Potorous tridactylus. In outline:
as §1

Test [18] relates to CA46. Description: Ratio of IC50 for rat kangaroo Ptk2 cells to IC50 for human CA46 cells.
Test [19] has as its system Candida albicans. Description: Antimicrobial activity against Candida albicans ATCC 14053 at 100 ug/disk by standard paper sensitivity disk-agar plate method. It is filed as functional. The note with it: read-out: IZ. In outline:
as §2

Test [20] deals with PtK2. Description: Effect on actin cytoskeleton in rat kangaroo PtK2 cells assessed as hairy appearance at 10 uM after 24 hrs by immunofluorescence analysis. The following applies: Potorous tridactylus. It is filed as functional, cell-based. The gist of the method:
as §1

Test [21] is described as follows: Antiproliferative activity against human NCI60 cells. It is filed as functional.
A further test has as its system Escherichia coli. Description: Antimicrobial activity against Escherichia coli ATCC 1775 by standard paper sensitivity disk-agar plate method. It is filed as functional, organism-based. In outline: as §3
The subject of test [22] is CA46. Description: Cell cycle arrest in human CA46 cells assessed as accumulation at G2/M phase at 1.0 uM after 24 hrs using propidium iodide labeling by flow cytometry. In kind it is functional. The gist of the method:
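CA46 human Burkitt lymphoma cells were treated with the drug for 24 h. Cellular DNA content was then labelled with propidium iodide and measured by flow cytometry. The read-out was the percentage of cells in G2/M phase, compared against an untreated control.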

Calls of active or inactive are those of the source. The rule behind the calls is not given here.

`C/C1=C\[C@H](C)C[C@H](C)OC(=O)C[C@H](c2ccc(O)cc2)NC(=O)[C@@H](Cc2c(Br)[nH]c3ccccc23)N(C)C(=O)[C@H](C)NC(=O)[C@@H](C)C1` [JASPAMIDE] returned an EC50 in test [1] of 6500 nM. For the same compound, the result in the test on PtK2 [2], in the test on PtK2 [3], in the test filed under Oryctolagus cuniculus [4], with PtK2 [7] and with PtK2 [8] was Active. Also, the results for the IC50 (in test [5]; with CA46 [6]) were 300 nM and 30 nM, respectively.
For `CC(=O)O[C@@H]1c2nc(cs2)C(=O)O[C@@H](CCCC(C)(Cl)Cl)[C@H](C)C(=O)O[C@@H](C(C)(C)O)c2nc(cs2)C(=O)OC1(C)C` [HECTOCHLORIN], the EC50 was over 60000 nM in [1] and 20000 nM in [11]. Also, the outcome (in the test filed under Oryctolagus cuniculus [9]; in test [13]; with Staphylococcus aureus; in the test with Pseudomonas aeruginosa; in the test filed under Oryctolagus cuniculus [15]; in the test on Bacillus subtilis) was inactive. Also, in the test on Escherichia coli, the result was inactive. Further, the outcome in the test on PtK2 [10], in the test with PtK2 [2], in the test listed under Oryctolagus cuniculus [4], in the test on PtK2 [14], in the test on PtK2 [17] and in the test on PtK2 [7] was Active. Further, the outcome in the test on PtK2 [20] was Active. Further, the zone of inhibition at 10 µg/disc in the test with Candida albicans [12] amounted to 11 mm. Moreover, the IC50 in test [5] worked out at 300 nM; with CA46 [6], 20 nM. The Activity in the test with CA46 [16] is on record as 37%. For the same compound, the “Ratio IC50” value in the test with CA46 [18] is given as 10. Besides, the zone of inhibition at 100 µg/disc in the test on Candida albicans [19] came to 16 mm. Further, in test [21], it took 5100 nM to inhibit growth by half (GI50).
Regarding `CC(C)[C@@H]1NC(=O)CNC(=O)[C@@H]2CSC(=N2)[C@H](C(C)(C)O)OC(=O)C(C)(C)[C@H](CCCC(C)(Cl)Cl)OC(=O)c2csc1n2` [LYNGBYABELLIN B], the outcome in the test with PtK2 [10], with PtK2 [2], in the test on PtK2 [14], in the test with PtK2 [17], with PtK2 [7] and in the test with PtK2 [20] was Active. The EC50 in test [11] was over 50000 nM. The IC50 is 1000 nM in [5] and 100 nM in the test on CA46 [6]. In addition, the Activity in the test on CA46 [22] is on record as 28%.

What is called EC50 is the concentration needed to bring the measured effect to its halfway point. High values mean lower potency in that assay, low ones higher potency in that assay. In general, IC50 refers to the concentration at which inhibition is half-maximal. Low values mean greater potency in that assay, high ones weaker potency in that assay. For orientation: GI50 means the concentration giving 50% growth inhibition. Low readings indicate more potent growth inhibition, high ones less potent growth inhibition.

The values are drawn from ChEMBL document CHEMBL1150591, “Structure and absolute stereochemistry of hectochlorin, a potent stimulator of actin assembly” (J Nat Prod, 2002).
